According to ChEMBL document CHEMBL4004830 (J Med Chem, 2017):
Active and inactive are the calls of the source. The rule behind the calls is not given here.

Legend:
Mus musculus [1] = assay: Toxicity in nude BALB/c mouse assessed as overt toxicity at 20 to 100 mg/kg, po qd measured up to 14 days post dose; format: organism-based; settings: in vivo, 336 h
Mus musculus [2] = assay: Toxicity in nude BALB/c mouse assessed as body weight loss at 20 to 100 mg/kg, po qd measured up to 14 days post dose; format: organism-based; settings: in vivo, 336 h
[3] = Dissociation constant, pKa of the compound by pH-metric titration method; format: physicochemical
[4] = AUC (0 to t) in albino Wistar rat at 5 mg/kg, iv up to 24 hrs by LC-MS/MS analysis; format: ADME, organism-based; set-up: dose 5 mg/kg, time < 24 hr, route intravenous; settings: in vivo
CDK2/Cyclin A2 = CDK2/Cyclin A2 (Homo sapiens, UniProt P24941); assay: Inhibition of CDK2/cyclin A (unknown origin) in presence of [gamma-33P]-ATP […]; format: protein-complex assay; settings: read-out: Ki(app)
Homo sapiens [5] = species: Homo sapiens; assay: Selectivity ratio of Ki for CDK2/cyclin A (unknown origin) to Ki for CDK4/cyclin D1 (unknown origin)
Method in brief: (§1)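 Apparent Ki for each CDK–cyclin complex (CDK4–cyclin D1, CDK6–cyclin D3, CDK2–cyclin A) calculated from the half-maximal inhibition (IC50) and that kinase's Km(ATP). The selectivity ratio is the CDK2 Ki divided by the CDK4 or CDK6 Ki.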

[6] = AUC (0 to t) in albino Wistar rat at 20 mg/kg administered via oral gavage measured up to 24 hrs by LC-MS/MS analysis; format: ADME, organism-based; set-up: dose 20 mg/kg, time < 24 hr, route oral; settings: in vivo
Cytochrome P450 2C9 = Cytochrome P450 2C9 (Homo sapiens, UniProt P11712); assay: Inhibition of CYP2C9 in human liver microsomes using tolbutamide as substrate in presence of NADPH; format: ADME
Cytochrome P450 2C9, sequence (P11712 whole entry, canonical isoform): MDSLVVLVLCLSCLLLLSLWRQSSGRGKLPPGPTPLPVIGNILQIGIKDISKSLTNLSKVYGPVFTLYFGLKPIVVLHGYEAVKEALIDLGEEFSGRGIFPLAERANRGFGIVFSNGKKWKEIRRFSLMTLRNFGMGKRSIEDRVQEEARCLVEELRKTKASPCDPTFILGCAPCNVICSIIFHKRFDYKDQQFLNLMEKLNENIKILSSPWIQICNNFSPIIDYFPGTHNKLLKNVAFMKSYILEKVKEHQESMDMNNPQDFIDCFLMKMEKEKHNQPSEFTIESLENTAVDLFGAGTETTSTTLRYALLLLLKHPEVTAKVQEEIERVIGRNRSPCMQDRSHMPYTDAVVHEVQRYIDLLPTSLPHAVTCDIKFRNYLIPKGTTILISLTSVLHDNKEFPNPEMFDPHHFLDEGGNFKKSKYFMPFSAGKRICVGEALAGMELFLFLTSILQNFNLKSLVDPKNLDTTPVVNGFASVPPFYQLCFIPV
Method in brief: (§2)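 Human liver microsomes with NADPH and isoform-specific probe substrate (midazolam CYP3A4, dextromethorphan CYP2D6, ethoxyresorufin CYP1A, tolbutamide CYP2C9, mephenytoin CYP2C19); IC50 reported in µM.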

[7] = Tmax in BALB/c mouse at 10 mg/kg administered via oral gavage measured up to 24 hrs by LC-MS/MS analysis; format: ADME, organism-based; settings: in vivo
Method in brief: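 Single-dose pharmacokinetics in male animals: albino Wistar rats given 5 mg/kg IV or 20 mg/kg PO, and BALB/c mice given 2 mg/kg IV or 10 mg/kg PO.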

Cytochrome P450 2C19 = Cytochrome P450 2C19 (Homo sapiens, UniProt P33261); assay: Inhibition of CYP2C19 in human liver microsomes using mephenytoin as substrate in presence of NADPH; format: ADME; method in brief: as §2
Cytochrome P450 2C19, sequence (P33261 whole entry): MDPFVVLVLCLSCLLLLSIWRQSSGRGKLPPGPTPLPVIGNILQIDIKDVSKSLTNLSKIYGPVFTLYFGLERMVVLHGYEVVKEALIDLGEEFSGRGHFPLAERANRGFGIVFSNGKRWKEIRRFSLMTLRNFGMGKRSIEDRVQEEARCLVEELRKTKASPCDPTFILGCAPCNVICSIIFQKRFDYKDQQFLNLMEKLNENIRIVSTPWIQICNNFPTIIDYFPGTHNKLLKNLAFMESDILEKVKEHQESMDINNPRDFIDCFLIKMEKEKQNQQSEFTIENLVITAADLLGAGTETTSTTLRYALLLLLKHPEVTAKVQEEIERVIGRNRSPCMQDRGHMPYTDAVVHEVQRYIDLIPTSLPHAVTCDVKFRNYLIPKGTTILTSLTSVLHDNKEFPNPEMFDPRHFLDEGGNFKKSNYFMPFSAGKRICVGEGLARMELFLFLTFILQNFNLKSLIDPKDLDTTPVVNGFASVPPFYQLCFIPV

[8] = AUC (0 to t) in BALB/c mouse at 10 mg/kg administered via oral gavage measured up to 24 hrs by LC-MS/MS analysis; format: ADME, organism-based; set-up: dose 10 mg/kg, time < 24 hr, route oral; settings: in vivo
Cytochrome P450 2D6 = Cytochrome P450 2D6 (Homo sapiens, UniProt P10635); assay: Inhibition of CYP2D6 in human liver microsomes using dextromethorphan as substrate in presence of NADPH; format: ADME; method in brief: as §2
Cytochrome P450 2D6, sequence (P10635 whole entry): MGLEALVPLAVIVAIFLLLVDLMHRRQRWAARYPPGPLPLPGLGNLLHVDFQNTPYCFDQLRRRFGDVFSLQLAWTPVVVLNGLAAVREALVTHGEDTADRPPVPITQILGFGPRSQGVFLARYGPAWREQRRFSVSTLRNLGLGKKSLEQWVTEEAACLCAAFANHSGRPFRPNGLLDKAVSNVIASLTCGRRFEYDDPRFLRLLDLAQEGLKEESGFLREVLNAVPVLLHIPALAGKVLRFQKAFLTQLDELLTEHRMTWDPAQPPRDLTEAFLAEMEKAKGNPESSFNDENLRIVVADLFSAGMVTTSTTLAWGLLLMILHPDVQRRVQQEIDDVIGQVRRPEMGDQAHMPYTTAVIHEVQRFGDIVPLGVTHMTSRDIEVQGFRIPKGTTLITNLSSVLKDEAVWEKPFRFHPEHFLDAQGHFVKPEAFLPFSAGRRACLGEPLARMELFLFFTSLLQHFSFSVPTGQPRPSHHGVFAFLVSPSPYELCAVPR

CDK9/cyclin T1 = CDK9/cyclin T1 (Homo sapiens, UniProt P50750); assay: Inhibition of CDK9/cyclin T1 (unknown origin) in presence of [gamma-33P]-ATP […]; format: protein-complex assay; settings: read-out: Ki(app)
CDK9/cyclin T1, sequence (O60563 whole entry): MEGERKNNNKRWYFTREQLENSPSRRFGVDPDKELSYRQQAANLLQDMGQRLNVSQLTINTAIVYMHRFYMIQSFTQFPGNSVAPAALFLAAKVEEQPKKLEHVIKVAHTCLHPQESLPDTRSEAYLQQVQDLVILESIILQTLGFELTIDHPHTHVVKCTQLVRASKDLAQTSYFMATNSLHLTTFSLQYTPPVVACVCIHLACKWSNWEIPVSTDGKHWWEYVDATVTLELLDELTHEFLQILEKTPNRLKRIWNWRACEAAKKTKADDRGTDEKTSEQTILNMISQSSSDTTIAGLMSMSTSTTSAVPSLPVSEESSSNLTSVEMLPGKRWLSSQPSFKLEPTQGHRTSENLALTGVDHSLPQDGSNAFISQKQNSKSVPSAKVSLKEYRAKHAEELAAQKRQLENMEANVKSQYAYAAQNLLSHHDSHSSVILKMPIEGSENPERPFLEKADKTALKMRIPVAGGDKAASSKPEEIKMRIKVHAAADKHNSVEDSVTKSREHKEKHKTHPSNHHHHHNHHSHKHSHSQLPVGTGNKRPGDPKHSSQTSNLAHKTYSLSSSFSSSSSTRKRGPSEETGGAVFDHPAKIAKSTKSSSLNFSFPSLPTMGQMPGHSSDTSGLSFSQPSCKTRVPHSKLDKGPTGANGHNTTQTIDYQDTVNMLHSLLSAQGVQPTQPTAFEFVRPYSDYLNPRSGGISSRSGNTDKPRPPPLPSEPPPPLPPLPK
CDK9/cyclin T1, sequence (P50750 whole entry): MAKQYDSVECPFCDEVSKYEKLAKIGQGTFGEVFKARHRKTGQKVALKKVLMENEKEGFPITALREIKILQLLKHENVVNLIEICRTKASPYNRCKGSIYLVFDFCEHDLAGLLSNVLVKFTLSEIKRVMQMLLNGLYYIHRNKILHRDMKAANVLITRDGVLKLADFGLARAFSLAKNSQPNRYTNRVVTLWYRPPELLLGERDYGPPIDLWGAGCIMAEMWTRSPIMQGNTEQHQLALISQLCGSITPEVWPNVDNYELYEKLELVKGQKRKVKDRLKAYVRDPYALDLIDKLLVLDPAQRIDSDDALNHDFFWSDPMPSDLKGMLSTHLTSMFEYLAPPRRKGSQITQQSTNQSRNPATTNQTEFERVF

Homo sapiens [9] = species: Homo sapiens; assay: Selectivity ratio of Ki for CDK2/cyclin A (unknown origin) to Ki for CDK6/cyclin D3 (unknown origin); method in brief: as §1
[10] = target: Cyclin-dependent kinase 4/6 (Homo sapiens) (UniProt P11802+Q00534); assay: Inhibition of CDK4/6 in human MV4-11 cells assessed as reduction in Rb phosphorylation at Ser780 after 12 to 24 hrs by Western blot analysis; format: cell-based
Cyclin-dependent kinase 4/6 (Homo sapiens), sequence (P11802 whole entry, looked up): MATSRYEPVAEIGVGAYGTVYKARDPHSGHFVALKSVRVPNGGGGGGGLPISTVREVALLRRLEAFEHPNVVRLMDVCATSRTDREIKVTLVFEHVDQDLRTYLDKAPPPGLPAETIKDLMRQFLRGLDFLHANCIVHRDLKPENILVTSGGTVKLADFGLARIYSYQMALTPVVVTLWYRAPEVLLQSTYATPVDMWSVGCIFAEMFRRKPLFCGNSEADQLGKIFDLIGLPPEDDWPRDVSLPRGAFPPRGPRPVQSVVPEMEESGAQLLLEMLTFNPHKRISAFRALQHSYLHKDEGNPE
Cyclin-dependent kinase 4/6 (Homo sapiens), sequence (Q00534 whole entry, looked up): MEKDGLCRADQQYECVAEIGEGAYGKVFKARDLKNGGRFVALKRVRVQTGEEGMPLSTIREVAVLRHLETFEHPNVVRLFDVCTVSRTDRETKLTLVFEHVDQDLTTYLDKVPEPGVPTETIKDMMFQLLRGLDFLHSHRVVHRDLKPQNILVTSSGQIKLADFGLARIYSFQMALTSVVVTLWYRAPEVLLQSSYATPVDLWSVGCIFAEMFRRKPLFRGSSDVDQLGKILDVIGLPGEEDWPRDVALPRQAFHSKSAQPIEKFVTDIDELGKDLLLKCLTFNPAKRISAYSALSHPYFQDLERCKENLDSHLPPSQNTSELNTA
Method in brief: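 MV4-11 cells treated 12 or 24 h across a dose series; Rb phospho-Ser780 detected by Western blot with β-actin as loading control; two independent experiments.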

[11] = Half-life in albino Wistar rat at 5 mg/kg, iv up to 24 hrs by LC-MS/MS analysis; format: ADME, organism-based; settings: in vivo
Method in brief: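 Single-dose pharmacokinetics in male albino Wistar rats, 5 mg/kg IV.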

[12] = Cmax in albino Wistar rat at 5 mg/kg, iv up to 24 hrs by LC-MS/MS analysis; format: ADME, organism-based; set-up: dose 5 mg/kg, route intravenous; settings: in vivo
[13] = target: Voltage-gated inwardly rectifying potassium channel KCNH2 (Homo sapiens, UniProt Q12809); assay: Inhibition of human ERG expressed in CHO cells by patch clamp electrophysiology; format: cell-based
Method in brief: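 Cardiac toxicity assay in CHO cells expressing hERG; IC50 determined.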

MV4-11 [14] = assay: Antitumor activity against human MV4-11 cells xenografted in nude BALB/c mouse assessed as tumor growth inhibition at 100 mg/kg, po qd administered for 33 consecutive days measured post last dose; format: functional; settings: MV4-11, po, read-out: TGI
[15] = Clearance in albino Wistar rat at 5 mg/kg, iv up to 24 hrs by LC-MS/MS analysis; format: ADME, organism-based; settings: in vivo
Mus musculus [16] = assay: Toxicity in nude BALB/c mouse xenografted with human MV4-11 cells assessed as body weight loss at 100 mg/kg, po qd for 33 consecutive days and left untreated for another 50 days; format: organism-based; settings: in vivo, 1200 h
[17] = target: Serine/threonine-protein kinase 16 (Homo sapiens) (UniProt O75716); assay: Inhibition of human STK16 (11 to 305 amino acid residues) expressed in bacterial expression system at 1 uM in presence of [gamma-33P]-ATP […]
Serine/threonine-protein kinase 16 (Homo sapiens), sequence (O75716 whole entry, the tested form may be a part): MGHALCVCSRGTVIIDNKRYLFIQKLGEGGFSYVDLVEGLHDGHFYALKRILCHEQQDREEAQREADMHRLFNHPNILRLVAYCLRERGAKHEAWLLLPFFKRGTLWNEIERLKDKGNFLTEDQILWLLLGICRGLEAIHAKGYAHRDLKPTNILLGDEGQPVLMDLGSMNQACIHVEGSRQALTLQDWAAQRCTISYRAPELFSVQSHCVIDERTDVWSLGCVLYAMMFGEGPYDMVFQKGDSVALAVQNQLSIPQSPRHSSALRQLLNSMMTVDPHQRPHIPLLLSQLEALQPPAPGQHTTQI
Method in brief: (§3)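 Broad kinome panel of 369 kinases screened at 1 µM test concentration.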

[18] = Apparent permeability co-efficient from apical to basolateral side in human Caco2 cells; format: ADME, cell-based; settings: Caco-2
Method in brief: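 Caco-2 monolayer assay measuring the apparent permeability coefficient (P_app, 10^-6 cm/s) in the A→B and B→A directions. Efflux ratio is the mean P_app B-A divided by the mean P_app A-B.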

[19] = target: Dual specificity tyrosine-phosphorylation-regulated kinase 2 (Homo sapiens) (UniProt Q92630); assay: Inhibition of full-length human DYRK2 (1 to 528 amino acid residues) expressed in mammalian expression system at 1 uM in presence of [gamma-33P]-ATP […]; method in brief: as §3
Dual specificity tyrosine-phosphorylation-regulated kinase 2 (Homo sapiens), sequence (Q92630 whole entry, the tested form may be a part): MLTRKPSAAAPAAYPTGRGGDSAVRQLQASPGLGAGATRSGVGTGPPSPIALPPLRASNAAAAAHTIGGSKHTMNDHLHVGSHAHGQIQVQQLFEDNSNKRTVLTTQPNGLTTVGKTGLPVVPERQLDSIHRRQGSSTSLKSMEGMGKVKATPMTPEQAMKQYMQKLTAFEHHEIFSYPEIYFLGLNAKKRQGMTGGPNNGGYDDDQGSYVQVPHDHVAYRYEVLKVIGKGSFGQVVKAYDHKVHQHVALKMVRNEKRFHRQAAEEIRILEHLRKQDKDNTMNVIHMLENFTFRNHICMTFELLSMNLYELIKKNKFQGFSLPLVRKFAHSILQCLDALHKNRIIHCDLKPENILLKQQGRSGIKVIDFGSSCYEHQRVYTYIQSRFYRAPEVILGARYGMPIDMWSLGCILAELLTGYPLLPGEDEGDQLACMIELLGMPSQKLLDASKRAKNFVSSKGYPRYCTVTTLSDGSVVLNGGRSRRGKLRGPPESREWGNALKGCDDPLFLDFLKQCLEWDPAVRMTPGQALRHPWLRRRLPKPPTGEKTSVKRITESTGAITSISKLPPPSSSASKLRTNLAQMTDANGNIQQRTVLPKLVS

MV4-11 [20] = assay: Antitumor activity against human MV4-11 cells xenografted in nude BALB/c mouse assessed as tumor growth inhibition at 100 mg/kg, po qd administered for 33 consecutive days and left untreated for another 50 days; format: functional, organism-based
MV4-11 [21] = assay: Induction of apoptosis in human MV4-11 cells assessed as late apoptotic cells at 10 times GI50 after 24 hrs by annexin V/propidium iodide staining based flow cytometry (reference value: 4.87%); format: functional
MV4-11 [22] = assay: Cell cycle arrest in human MV4-11 cells assessed as accumulation at sub-G1 phase at 0.04 uM after 24 hrs by propidium iodide staining based flow cytometry (reference value: 1.99%); format: functional
MV4-11 [23] = assay: Cell cycle arrest in human MV4-11 cells assessed as accumulation at S phase at 0.20 uM after 24 hrs by propidium iodide staining based flow cytometry (reference value: 19.07%); format: functional
MV4-11 [24] = assay: Cell cycle arrest in human MV4-11 cells assessed as accumulation at sub-G1 phase at 0.40 uM after 24 hrs by propidium iodide staining based flow cytometry (reference value: 1.99%); format: functional
MV4-11 [25] = assay: Cell cycle arrest in human MV4-11 cells assessed as accumulation at G1 phase at 0.20 uM after 24 hrs by propidium iodide staining based flow cytometry (reference value: 61.01%); format: functional
MV4-11 [26] = assay: Cell cycle arrest in human MV4-11 cells assessed as accumulation at G1 phase at 0.04 uM after 24 hrs by propidium iodide staining based flow cytometry (reference value: 61.01%); format: functional

With `Cc1nc(NC2CCCC2)sc1-c1ccnc(Nc2ccc(N3CCOCC3)cn2)n1` the Activity (Mus musculus [1]) was “Non-Toxic”, the Activity (Mus musculus [2]) was “Non-Toxic” and the pKa [3] was 3.98 to 5.68. The AUC(0-t) at 24 h [4] was 15.9 µM·h, the Ki (CDK2/Cyclin A2) was 4.68 µM and the Ratio Ki (Homo sapiens [5]) was > 1200. The AUC(0-t) at 24 h [6] was 15.9 µM·h, the IC50 (Cytochrome P450 2C9) was > 25 µM and the Tmax [7] was 2 h. The IC50 (Cytochrome P450 2C19) was > 25 µM, the AUC(0-t) at 24 h [8] was 5.9 µM·h and the IC50 (Cytochrome P450 2D6) was > 25 µM. The Ki (CDK9/cyclin T1) was > 5 µM, the Ratio Ki (Homo sapiens [9]) was 156 and the inhibition [10] was “Dose-dependent effect”. The half-life [11] was 4.2 h, the Cmax [12] was 38.8 µM and the IC50 [13] was > 10 µM. The inhibition in vivo at 100 mg/kg (MV4-11 [14]) was 76%, the clearance [15] was 11.8 mL/min/kg and the Activity (Mus musculus [16]) was “Non-Toxic”. For the same compound, the inhibition [17] was “Active”, the Papp A→B [18] was 10.1 ×10⁻⁶ cm/s and the inhibition [19] was “Active”. For the same compound, the TGI (MV4-11 [20]) was “Active” and the Activity (MV4-11 [21]) was 7.27%.
With `CC(=O)c1c(C)c2cnc(Nc3ccc(N4CCNCC4)cn3)nc2n(C2CCCC2)c1=O` [PALBOCICLIB] the Activity (MV4-11 [22]) was 2.66%, the Activity (MV4-11 [23]) was 9.33% and the Activity (MV4-11 [24]) was 2.93%. For the same compound, the Activity (MV4-11 [25]) was 80.66%, the Activity (MV4-11 [26]) was 68.17% and the Activity (MV4-11 [21]) was 7.65%.
